Reference: ChEMBL document CHEMBL1134785, “Synthesis and biological evaluation of prostaglandin-F alkylphosphinic acid derivatives as bone anabolic agents for the treatment of osteoporosis” (J Med Chem, 2001)

Assays:
Rattus norvegicus [1] = assay: Tissue area measured Histomorphometrically after a dose of 6000 ug/kg in Tibial Diaphysis; assay type: functional
Summary of the method: (§1)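 A positive-control group of ovariectomized rats was injected daily at 6 mg/kg/day for 60 days, starting 60 days after surgery. Xylenol orange (90 mg/kg) was given before treatment and calcein (10 mg/kg) 14 and 4 days before sacrifice. Tibiae were read by fluorescent-light histomorphometry.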

Rattus norvegicus [2] = assay: Derived trabecular thickness measured using micro Computed Tomography(CT) after a dose of 6000 ug/kg in Vertebral Bone; assay type: functional, Trabecula
Summary of the method: (§2)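 Micro-CT of the fifth lumbar vertebra, measuring cancellous bone volume and architecture. Rats were 6 months old, OVX 60 days before treatment, then dosed daily for 60 days. Test-agent doses were 10–3000 µg/kg, given as a once-daily subcutaneous injection; 6 mg/kg/day was given to the positive-control group. Groups were compared with vehicle by ANOVA plus LSD test.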

Rattus norvegicus [3] = assay: Bone Formation rate/tissue vol measured Histomorphometrically after a does of 6000 ug/kg in proximal tibial metaphysis; assay type: functional
Summary of the method: (§3)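 Proximal tibial metaphysis, 1 to 4 mm distal to the growth plate–metaphyseal junction, assessed by histomorphometry in 6-month-old female rats. Rats were ovariectomized (OVX) 60 days before dosing, then given daily injections for 60 days. Fluorochrome labels were xylenol orange 90 mg/kg before treatment and calcein 10 mg/kg at 14 and 4 days before sacrifice. Groups were compared with vehicle by ANOVA plus LSD test.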

Rattus norvegicus [4] = assay: Marrow area measured Histomorphometrically after a dose of 6000 ug/kg in Tibial Diaphysis; assay type: functional
Rattus norvegicus [5] = assay: Directly measured thickness measured using micro Computed Tomography(CT) after a dose of 6000 ug/kg in Vertebral Bone; assay type: functional; summary of the method: as §2
Rattus norvegicus [6] = assay: Trabecular no measured Histomorphometrically after a dose of 6000 ug/kg in proximal tibial metaphysis; assay type: functional, Trabecula
Summary of the method: (§4)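 A positive-control group of ovariectomized rats was injected daily at 6 mg/kg/day for 60 days, beginning 60 days post-surgery. Fluorochrome labels were xylenol orange (90 mg/kg) before treatment and calcein (10 mg/kg) 14 and 4 days before sacrifice. Histomorphometry covered the proximal tibial metaphysis 1-4 mm below the growth plate-metaphyseal junction.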

Rattus norvegicus [7] = assay: Endosteal mineralizing surface measured Histomorphometrically after a does of 6000 ug/kg in Tibial Diaphysis; assay type: functional
Rattus norvegicus [8] = assay: Mineral apposition measured Histomorphometrically after a dose of 6000 ug/kg in proximal tibial metaphysis; assay type: functional
Summary of the method: (§5)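 Positive-control arm: rats ovariectomized at six months, then from day 60 given PGE2 at 6 mg/kg/day for 60 days. Labels were xylenol orange 90 mg/kg before treatment and calcein 10 mg/kg 14 and 4 days before sacrifice. The tibia was read by fluorescent-light histomorphometry; metaphysis region 1–4 mm distal to the growth plate junction.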

Rattus norvegicus [9] = assay: Connectivity density measured using micro Computed Tomography(CT) after a dose of 6000 ug/kg in Vertebral Bone; assay type: functional; summary of the method: as §2
Rattus norvegicus [10] = assay: Periosteal mineralizing surface measured Histomorphometrically after a does of 6000 ug/kg in Tibial Diaphysis; assay type: functional; summary of the method: as §1
Rattus norvegicus [11] = assay: Mineral surface/bone surface measured Histomorphometrically after a dose of 6000 ug/kg in proximal tibial metaphysis; assay type: functional; summary of the method: as §5
Rattus norvegicus [12] = assay: Bone Volume /Tissue Volume (%)measured using micro Computed Tomography(CT) after a dose of 6000 ug/kg in Vertebral Bone; assay type: functional; summary of the method: as §2
Rattus norvegicus [13] = assay: Mineralizing apposition measured Histomorphometrically after a dose of 6000 ug/kg in […]; assay type: functional
Rattus norvegicus [14] = assay: Derived trabecular no measured using micro Computed Tomography(CT) after a dose of 6000 ug/kg in Vertebral Bone; assay type: functional, Trabecula; summary of the method: as §2
Rattus norvegicus [15] = assay: Bone Volume /Tissue Volume (%)measured Histomorphometrically after a dose of 6000 ug/kg in proximal tibial metaphysis; assay type: functional; summary of the method: as §3
Rattus norvegicus [16] = assay: Bone Formation rate/bone measured Histomorphometrically after a dose of 6000 ug/kg in proximal tibial metaphysis; assay type: functional; summary of the method: as §3
Rattus norvegicus [17] = assay: Endosteal eroded surface measured Histomorphometrically after a dose of 6000 ug/kg in Tibial Diaphysis; assay type: functional
Summary of the method: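 Tibial histomorphometry in 6-month-old rats, OVX 60 days before treatment, then daily injection for 60 days. Vehicle was acetate-buffered saline with methylcellulose and polyoxyethylenesorbitan monooleate. Rats received xylenol orange 90 mg/kg before treatment and calcein 10 mg/kg at 14 and 4 days pre-sacrifice. Rats were killed by cardiac puncture under ketamine/xylazine. Groups were compared with vehicle by ANOVA plus LSD test.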

Rattus norvegicus [18] = assay: Trabecular thickness measured Histomorphometrically after a dose of 6000 ug/kg in proximal tibial metaphysis; assay type: functional, Trabecula; summary of the method: as §4

CCCCC[C@H](O)/C=C/[C@H]1[C@H](O)CC(=O)[C@@H]1C/C=C\CCCC(=O)O [DINOPROSTONE]
Tissue area (Rattus norvegicus [1]): 5.22 mm | Derived trabecular thickness (Rattus norvegicus [2]): 95.1 µm | Activity (Rattus norvegicus [3]): 45.62% | Marrow area (Rattus norvegicus [4]): 0.76 mm | Directly measured thickness (Rattus norvegicus [5]): 149 µm | Trabecular no. (Rattus norvegicus [6]): 1.76 | Endosteal mineralizing surface (Rattus norvegicus [7]): 61.22% | Mineral apposition rate (Rattus norvegicus [8]): 1.19 µm/day | Connectivity density (Rattus norvegicus [9]): 47.81 mm**-3 | Periosteal mineralizing surface (Rattus norvegicus [10]): 58.37% | Activity (Rattus norvegicus [11]): 36.23% | Activity (Rattus norvegicus [12]): 43.79% | Mineralizing apposition rate (Rattus norvegicus [13]): 1.33 µm/day | Derived trabecular number (Rattus norvegicus [14]): 4.6 1/mm | Activity (Rattus norvegicus [15]): 11.65% | Activity (Rattus norvegicus [16]): 394.7% | Endosteal eroded surface (Rattus norvegicus [17]): 0.79% | Trabecular thickness (Rattus norvegicus [18]): 66.14
